Experimental data as given in ChEMBL document CHEMBL1125363, “Novel piperidine sigma receptor ligands as potential antipsychotic drugs” (J Med Chem, 1992).

How the values were obtained:
[1] = target: Sigma non-opioid intracellular receptor 1 (Mus musculus, UniProt O55242); test: In vitro binding affinity for the mouse sigma opioid receptor
D(2) dopamine receptor = D(2) dopamine receptor (Mus musculus, UniProt P61168); test: In vitro binding affinity towards dopamine receptor D2
Mus musculus [2] = species on record: Mus musculus; test: Potency was tested using Anti mescaline test(Intra peritoneal); type: functional
Outline: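 Mouse mescaline-antagonism test with the test compound given intraperitoneally. Read-out is the ED50 in mg/kg ip.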

[3] = target: Serotonin 2 (5-HT2) receptor (Mus musculus, UniProt Q02152+P34968+P35363); test: In vitro binding affinity for serotonin 5-hydroxytryptamine (5-HT) 2 receptors; type: protein assay
Mus musculus [4] = species on record: Mus musculus; test: Oral potency tested by using anti-mescaline test; type: functional
Outline: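 Mice; mescaline was given to evoke hallucinogen-type behaviour, and the test compound was dosed orally to antagonise it. Potency is the ED50 in mg/kg po. Some ED50s are the average of three measurements.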

[5] = Oral potency by using Anti aggression test; type: functional
Outline: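 Mice were held in prolonged isolation, then exposed to intruders. The aggressive response was scored after oral dosing of the test compound. Potency is the ED50 in mg/kg po.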

Rattus norvegicus = species on record: Rattus norvegicus; test: Oral potency tested using 5HTP induced head twitch test; type: functional
Mus musculus [6] = species on record: Mus musculus; test: Oral potency tested using apomorphine induced climbing test; type: functional
Mus musculus [7] = species on record: Mus musculus; test: Oral potency by using Anti aggression test

Sequence of Sigma non-opioid intracellular receptor 1 (O55242 whole entry): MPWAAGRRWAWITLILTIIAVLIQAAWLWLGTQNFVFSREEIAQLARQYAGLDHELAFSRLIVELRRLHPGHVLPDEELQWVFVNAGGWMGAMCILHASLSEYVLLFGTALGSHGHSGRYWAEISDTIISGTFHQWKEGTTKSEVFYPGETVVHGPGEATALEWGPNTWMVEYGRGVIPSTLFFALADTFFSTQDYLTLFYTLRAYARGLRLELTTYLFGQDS
Sequence of D(2) dopamine receptor (P61168 whole entry): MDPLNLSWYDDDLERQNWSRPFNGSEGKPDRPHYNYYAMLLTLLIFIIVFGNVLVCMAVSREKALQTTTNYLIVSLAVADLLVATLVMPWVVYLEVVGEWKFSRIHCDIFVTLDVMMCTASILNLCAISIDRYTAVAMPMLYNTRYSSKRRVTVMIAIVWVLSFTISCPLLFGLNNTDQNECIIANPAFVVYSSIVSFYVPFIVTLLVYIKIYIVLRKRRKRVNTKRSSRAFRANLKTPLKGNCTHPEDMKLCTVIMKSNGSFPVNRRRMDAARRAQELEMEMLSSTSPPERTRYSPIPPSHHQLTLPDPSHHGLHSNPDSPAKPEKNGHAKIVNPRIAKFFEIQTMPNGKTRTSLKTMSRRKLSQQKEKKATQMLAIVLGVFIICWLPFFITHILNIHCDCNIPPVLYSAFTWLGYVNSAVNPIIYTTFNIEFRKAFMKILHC

Fc1ccc(COCC2CCN(Cc3ccncc3)CC2)cc1.O=C(O)/C=C/C(=O)O
Ki [1]: 2 nM | IC50 (D(2) dopamine receptor): > 10000 nM | ED50 (Mus musculus [2]): < 10 mg/kg

O.O=C(CC1CCN(CCc2c[nH]c3ccccc23)CC1)c1ccc(F)cc1
Ki [1]: 26 nM | IC50 (D(2) dopamine receptor): 7 nM | Ki [3]: 3.6 nM | ED50 (Mus musculus [4]): < 10 mg/kg

O.O=[N+]([O-])c1ccc(OCC2CCN(CC3CC3)CC2)cc1
Ki [1]: 13 nM | IC50 (D(2) dopamine receptor): > 10000 nM | Ki [3]: 215 nM | ED50 [5]: 1.4 mg/kg | ED50 (Rattus norvegicus): > 10 mg/kg | ED50 (Mus musculus [6]): > 30 mg/kg | ED50 (Mus musculus [4]): 0.85 mg/kg

O=C(O)/C=C\C(=O)O.c1ccc(CCCOC2CCN(Cc3ccccc3)CC2)cc1
Ki [1]: 2 nM | IC50 (D(2) dopamine receptor): 8100 nM | ED50 (Mus musculus [2]): < 10 mg/kg

O=C(CC1CCN(Cc2ccc(F)cc2)CC1)c1ccc(F)cc1
Ki [1]: 3 nM | IC50 (D(2) dopamine receptor): 608 nM | Ki [3]: 26 nM | ED50 [5]: 4.5 mg/kg | ED50 (Rattus norvegicus): < 10 mg/kg | ED50 (Mus musculus [6]): < 10 mg/kg | ED50 (Mus musculus [4]): 4.5 mg/kg

O.O=C(O)/C=C\C(=O)O.c1ccc(CN2CCC(COCc3ccc(-c4ccccc4)cc3)CC2)cc1
Ki [1]: 20 nM | IC50 (D(2) dopamine receptor): 1850 nM | Ki [3]: 47 nM | ED50 (Mus musculus [2]): 10 mg/kg

O.OC(CC1CCN(Cc2ccccc2)CC1)c1cccs1 (stereo unspecified)
Ki [1]: 5 nM | IC50 (D(2) dopamine receptor): 3720 nM | Ki [3]: 446 nM | ED50 (Mus musculus [4]): > 30 mg/kg

O.c1ccc2cc(OCC3CCN(CC4CC4)CC3)ccc2c1
Ki [1]: 5 nM | IC50 (D(2) dopamine receptor): 2960 nM | Ki [3]: > 100 nM | ED50 (Mus musculus [2]): > 10 mg/kg

O.c1ccc(-c2ccc(OCC3CCN(CC4CC4)CC3)cc2)cc1
Ki [1]: 12 nM | IC50 (D(2) dopamine receptor): > 10000 nM | Ki [3]: > 10000 nM | ED50 [5]: 30 mg/kg | ED50 (Rattus norvegicus): > 30 mg/kg | ED50 (Mus musculus [6]): > 30 mg/kg | ED50 (Mus musculus [4]): 7.5 mg/kg

Fc1ccc(OCC2CCN(CC3CC3)CC2)cc1
Ki [1]: 2 nM | IC50 (D(2) dopamine receptor): 381 nM | Ki [3]: 9 nM | ED50 [5]: 12 mg/kg | ED50 (Rattus norvegicus): 10 mg/kg | ED50 (Mus musculus [6]): > 30 mg/kg | ED50 (Mus musculus [4]): 2.9 mg/kg

O.O=C(Cc1ccc(F)cc1)C1CCN(Cc2ccncc2)CC1.O=C(O)/C=C\C(=O)O
Ki [1]: 7 nM | IC50 (D(2) dopamine receptor): > 10000 nM | Ki [3]: 1705 nM | ED50 [5]: 38 mg/kg | ED50 (Rattus norvegicus): 28 mg/kg | ED50 (Mus musculus [4]): 10 mg/kg

O=C(O)/C=C\C(=O)O.c1ccc(CCCOCC2CCN(Cc3ccccc3)CC2)cc1
Ki [1]: 3.2 nM | IC50 (D(2) dopamine receptor): 839 nM | Ki [3]: 260 nM | ED50 (Mus musculus [2]): < 10 mg/kg

O=C(O)/C=C\C(=O)O.c1ccc(CN2CCC(COC3CC3)CC2)cc1
Ki [1]: 2 nM | IC50 (D(2) dopamine receptor): > 10000 nM | Ki [3]: > 10000 nM | ED50 (Mus musculus [4]): > 30 mg/kg

Fc1ccc(OCC2CCN(CCC3CC3)CC2)cc1.O=C(O)/C=C/C(=O)O
Ki [1]: 3 nM | IC50 (D(2) dopamine receptor): 428 nM | ED50 [5]: 4.5 mg/kg | ED50 (Rattus norvegicus): < 10 mg/kg | ED50 (Mus musculus [4]): 3.1 mg/kg

CN(C)c1cccc(OCC2CCN(CC3CC3)CC2)c1.O
Ki [1]: 5 nM | IC50 (D(2) dopamine receptor): 7330 nM | Ki [3]: 1158 nM | ED50 (Mus musculus [2]): < 10 mg/kg

Fc1ccc(OCC2CCN(Cc3ccc4ccccc4c3)CC2)cc1
Ki [1]: 51 nM | IC50 (D(2) dopamine receptor): 4340 nM | Ki [3]: 118 nM | ED50 (Mus musculus [4]): 1.7 mg/kg

N#Cc1ccc(OCC2CCN(CC3CC3)CC2)cc1
Ki [1]: 10 nM | IC50 (D(2) dopamine receptor): > 10000 nM | Ki [3]: 2818 nM | ED50 [5]: 2.6 mg/kg | ED50 (Rattus norvegicus): 29 mg/kg | ED50 (Mus musculus [4]): 1.7 mg/kg

COc1ccc(C(O)CC2CCN(Cc3ccccc3)CC2)cc1.Cl (stereo unspecified)
Ki [1]: 20 nM | IC50 (D(2) dopamine receptor): > 10000 nM | Ki [3]: 187 nM | ED50 (Mus musculus [4]): > 30 mg/kg

Cl.Clc1ccc(OCC2CCN(CC3CC3)CC2)cc1
Ki [1]: 4 nM | IC50 (D(2) dopamine receptor): > 10000 nM | Ki [3]: 40 nM | ED50 [5]: 26 mg/kg | ED50 (Rattus norvegicus): 27 mg/kg | ED50 (Mus musculus [6]): > 30 mg/kg | ED50 (Mus musculus [4]): 4.4 mg/kg

Cl.Fc1ccc(OCC2CCN(Cc3ccccc3)CC2)cc1.O
Ki [1]: 2 nM | IC50 (D(2) dopamine receptor): 870 nM | Ki [3]: 28 nM | ED50 [5]: 8.2 mg/kg | ED50 (Mus musculus [6]): > 30 mg/kg | ED50 (Mus musculus [4]): 4 mg/kg

CC(C)(C)c1ccc(COCCC2CCN(Cc3ccccc3)CC2)cc1.Cl
Ki [1]: 4.5 nM | IC50 (D(2) dopamine receptor): 6750 nM | Ki [3]: 939 nM | ED50 (Mus musculus [2]): > 10 mg/kg

Cl.Fc1ccc(COCC2CCN(Cc3ccc(Cl)cc3)CC2)cc1
Ki [1]: 2 nM | Ki [3]: 281 nM | ED50 (Mus musculus [2]): < 10 mg/kg

Cl.Clc1ccc(OCC2CCN(Cc3ccccc3)CC2)cc1
Ki [1]: 8.3 nM | IC50 (D(2) dopamine receptor): 4210 nM | Ki [3]: 137 nM | ED50 [5]: 10 mg/kg | ED50 (Rattus norvegicus): > 10 mg/kg | ED50 (Mus musculus [4]): 8 mg/kg

Cl.Fc1ccc(COCC2CCN(Cc3ccc4ccccc4c3)CC2)cc1
IC50 (D(2) dopamine receptor): 305 nM | Ki [3]: 251 nM | ED50 (Mus musculus [2]): > 10 mg/kg

Cl.c1ccc(CCCCCOCC2CCN(Cc3ccccc3)CC2)cc1
Ki [1]: 26 nM | IC50 (D(2) dopamine receptor): 1850 nM | Ki [3]: 186 nM | ED50 (Mus musculus [2]): > 10 mg/kg

Cl.c1ccc(CN2CCC(COc3ccc4ccccc4n3)CC2)cc1
Ki [1]: 5.6 nM | IC50 (D(2) dopamine receptor): 6300 nM | Ki [3]: 311 nM | ED50 (Mus musculus [2]): < 10 mg/kg

Br.COc1ccc(C(=O)CC2CCN(CC3CC3)CC2)cc1
Ki [1]: 55 nM | IC50 (D(2) dopamine receptor): 1800 nM | Ki [3]: 1883 nM | ED50 (Mus musculus [2]): > 10 mg/kg

Cl.O.O=C(CC1CCN(CC2CC2)CC1)c1ccc(C(F)(F)F)cc1
Ki [1]: 45 nM | ED50 (Mus musculus [7]): > 30 mg/kg | IC50 (D(2) dopamine receptor): > 10000 nM | Ki [3]: 278 nM | ED50 (Mus musculus [6]): > 30 mg/kg | ED50 (Mus musculus [4]): 6.6 mg/kg

Cl.c1ccc(COCC2CCN(Cc3ccccc3)CC2)cc1
Ki [1]: 4 nM | IC50 (D(2) dopamine receptor): > 10000 nM | Ki [3]: > 1000 nM | ED50 (Mus musculus [2]): > 10 mg/kg

Br.O=C(CC1CCN(CCC2CC2)CC1)c1ccc(F)cc1
Ki [1]: 11 nM | IC50 (D(2) dopamine receptor): 220 nM | Ki [3]: 12 nM | ED50 (Mus musculus [4]): < 10 mg/kg

Cl.c1ccc(CN2CCC(COC3CCCCC3)CC2)cc1
Ki [1]: 2 nM | IC50 (D(2) dopamine receptor): > 10000 nM | Ki [3]: 1363 nM | ED50 (Mus musculus [2]): < 10 mg/kg

Cl.O.OC(Cc1ccc(F)cc1)C1CCN(Cc2ccccc2)CC1 (stereo unspecified)
Ki [1]: 3 nM | IC50 (D(2) dopamine receptor): 789 nM | Ki [3]: 360 nM | ED50 [5]: > 30 mg/kg | ED50 (Mus musculus [6]): > 30 mg/kg | ED50 (Mus musculus [4]): 5 mg/kg

Cl.Fc1ccc(COCC2CCN(Cc3ccc(-c4ccccc4)cc3)CC2)cc1
Ki [1]: 14 nM | IC50 (D(2) dopamine receptor): 818 nM | Ki [3]: > 1000 nM | ED50 (Mus musculus [2]): > 10 mg/kg

Cl.c1ccc(CCCCOCC2CCN(Cc3ccccc3)CC2)cc1
Ki [1]: 2 nM | IC50 (D(2) dopamine receptor): 4340 nM | Ki [3]: 224 nM | ED50 (Mus musculus [2]): > 10 mg/kg

CCCCCN1CCC(COCc2ccc(F)cc2)CC1.Cl
Ki [1]: 9 nM | IC50 (D(2) dopamine receptor): 1320 nM | ED50 (Mus musculus [2]): < 10 mg/kg

Cl.OC(CC1CCN(Cc2ccccc2)CC1)c1ccc(F)cc1 (stereo unspecified)
Ki [1]: 8 nM | IC50 (D(2) dopamine receptor): 5660 nM | Ki [3]: 323 nM | ED50 [5]: 32 mg/kg | ED50 (Rattus norvegicus): 6.8 mg/kg | ED50 (Mus musculus [6]): > 30 mg/kg | ED50 (Mus musculus [4]): 5 mg/kg

Cl.Fc1ccc(OCC2CCN(CCc3ccc(Cl)cc3)CC2)cc1
Ki [1]: 5 nM | IC50 (D(2) dopamine receptor): 368 nM | Ki [3]: 26 nM | ED50 [5]: 10 mg/kg | ED50 (Rattus norvegicus): > 10 mg/kg | ED50 (Mus musculus [4]): 1.7 mg/kg

C[C@@H]1CN(CCCn2c3ccccc3c3ccccc32)C[C@H](C)N1 [RIMCAZOLE]
Ki [1]: 820 nM | ED50 (Mus musculus [7]): 48 mg/kg | Ki [3]: 2842 nM | ED50 (Mus musculus [6]): > 90 mg/kg | ED50 (Mus musculus [4]): 22 mg/kg
